TRPC4 inh = TRPC4 (mouse) channel inhibition. Q9QUQ5. HEK293 TRPC4beta/mu-opioid, DAMGO-evoked Fluo4 calcium flux; stronger effect = lower value. B-score at 10 µM. hit rate 0.39% among 300,000. AID 2247;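 active means B-score over 3 SD under the library average, no early fluorescence shift, positive overall ratio signal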
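Assay system: HEK293 cells with stable TRPC4beta plus mu-opioid receptor expression. Dosing: single dose. Measured by: Fluo4 Ca2+ flux fluorescence. Also added: DAMGO in two steps, submaximal then maximal. Read-out: B score from integrated Fluo4 fluorescence ratio.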
TRPC4 agonist = TRPC4 (mouse) channel activation; Q9QUQ5; HEK293 TRPC4beta/mu-opioid, Fluo4 calcium fluorescence; stronger effect = higher value; B-score at 10 µM; hit rate 0.49% among 310,000; AID 2237;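 active means B-score above 5 SD of library B-scores, and initial fluorescence ratio not above library mean plus 5 SD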;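 further: positive B-score marks a calcium rise read as TRPC4 activation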
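Test system: HEK293 cells stably co-expressing mouse TRPC4beta and mu-opioid receptor | Schedule: Fluo4 dye loading 45 min at room temperature, 110 s recording | Measured by: Kinetic Fluo4 calcium fluorescence, 5 s baseline at 1 Hz | Evaluation: B score of integrated ratio | Controls: Buffer (low) and maximal DAMGO (high)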
Pemphigus Ab inh = inhibitors of pemphigus antibody binding to human desmoglein-3; P32926; DSG3-coupled beads, scFv-anti-DSG3-GFP binding, flow cytometry; stronger effect = lower value; binding (percent of control), % at 10 µM; hit rate 0.48% among 310,000;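 active means binding more than 3 SD below its plate's average and above zero; inconclusive means below that plate limit but binding exactly zero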
TRPC6 inh = inhibitors of mouse TRPC6 channel | Q61143 | hit rate 1.1% among 310,000 | HEK293-TRPC6, membrane potential dye, ACh-evoked depolarization; stronger effect = lower value | AID 2553 | B-score at 10 µM;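 active means B-score under library mean minus 3 SD, initial fluorescence not abnormally high, positive integrated signal ratio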;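 further: B-score derived from integrated fluorescence ratio over the kinetic read; more negative B-score means stronger inhibition of depolarization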
Target sequence (Q61143 whole entry, looked up): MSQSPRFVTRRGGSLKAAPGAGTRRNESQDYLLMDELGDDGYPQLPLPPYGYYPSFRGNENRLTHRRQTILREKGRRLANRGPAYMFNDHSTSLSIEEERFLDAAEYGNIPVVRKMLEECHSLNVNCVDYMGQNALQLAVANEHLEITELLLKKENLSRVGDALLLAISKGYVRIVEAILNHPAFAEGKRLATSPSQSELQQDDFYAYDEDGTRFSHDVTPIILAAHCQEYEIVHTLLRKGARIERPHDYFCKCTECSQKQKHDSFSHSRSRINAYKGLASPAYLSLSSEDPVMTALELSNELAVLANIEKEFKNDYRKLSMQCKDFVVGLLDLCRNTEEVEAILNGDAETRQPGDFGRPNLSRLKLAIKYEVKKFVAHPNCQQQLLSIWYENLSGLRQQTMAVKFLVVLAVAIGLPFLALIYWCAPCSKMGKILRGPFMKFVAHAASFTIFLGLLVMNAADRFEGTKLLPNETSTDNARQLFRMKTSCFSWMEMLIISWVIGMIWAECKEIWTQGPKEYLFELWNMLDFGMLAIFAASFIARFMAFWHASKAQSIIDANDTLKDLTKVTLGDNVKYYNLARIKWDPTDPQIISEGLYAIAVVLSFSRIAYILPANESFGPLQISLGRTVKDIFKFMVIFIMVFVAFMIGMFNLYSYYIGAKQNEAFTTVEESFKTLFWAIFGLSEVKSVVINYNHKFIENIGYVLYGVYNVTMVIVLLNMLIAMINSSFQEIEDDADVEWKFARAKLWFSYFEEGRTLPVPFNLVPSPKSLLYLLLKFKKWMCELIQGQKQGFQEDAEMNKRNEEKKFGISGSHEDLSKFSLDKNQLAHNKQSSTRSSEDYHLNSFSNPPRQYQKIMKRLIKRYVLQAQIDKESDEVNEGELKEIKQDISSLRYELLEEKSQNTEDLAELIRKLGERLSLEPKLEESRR
TRPC4 potent = allosterically enhances the mouse TRPC4 cation channel | hit rate 0.42% among 310,000 | HEK293 TRPC4beta/mu-opioid, DAMGO EC20, Fluo-4 Ca2+ flux; stronger effect = higher value | B-score at 10 µM | Q9QUQ5;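 active means B-score of calcium response area above 5 SD of library B-scores, with initial fluorescence ratio within 5 SD of library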;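 further: B-score of integrated fluorescence ratio over time as area under calcium response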
TRPC6 act = activators of mouse TRPC6 channel | AID 2550 | hit rate 0.13% among 310,000 | B-score at 10 µM | HEK293-TRPC6 membrane potential dye fluorescence; stronger effect = higher value;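 active means B-score of the integrated fluorescence ratio above library mean plus 3 SD, and starting fluorescence ratio within library mean plus 5 SD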;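 further: higher score means more depolarization so channel activation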
An asterisk follows results filed as active; i = inactive; ? = inconclusive; . = no result given. Hits are enriched below; roughly 2.5% of the tested compounds scored in any of these assays.

SMILES	TRPC4 inh	TRPC4 agonist	Pemphigus Ab inh	TRPC6 inh	TRPC4 potent	TRPC6 act
CCC(C)NC(=S)Nc1ccc2nc(N3CCOCC3)cc(C)c2c1 (configuration not stated)	i	i	103	i	i	i
O=C(Nc1ccc(Cl)cc1)c1cccs1	i	i	99	i	i	i
Cc1nc(-c2ccccc2)sc1C(=O)O	i	i	82	i	i	i
CN(C)CCCN(C(=O)c1ccc(S(=O)(=O)N2CCc3ccccc3C2)cc1)c1nc2ccc(F)cc2s1	i	111*	.	i	i	i
CN(C)CCCN(C(=O)c1ccc(S(=O)(=O)N2CCc3ccccc32)cc1)c1nc2ccc(F)cc2s1	i	111*	105	i	i	i
Nc1c(-c2cccs2)cnn1-c1nc(-c2ccc(F)cc2)cs1	i	i	-16*	i	i	i
O=C(CN1CCCCC1)N=Nc1c(O)[nH]c2ccccc12	-8*	i	102	i	i	i
O=C(CCCl)Nc1cc(SCCO)cc([N+](=O)[O-])c1	i	i	94	i	i	i
O=C(COc1ccc(Cl)cc1)NCCNc1ccc([N+](=O)[O-])cc1	i	i	72*	i	i	i
OC12CCCCC1C(c1ccc3c(c1)OCO3)N(Cc1cccc(F)c1)CC2 (configuration not stated)	i	i	105	i	i	i
OC12CCCCC1C(c1ccc3c(c1)OCO3)N(Cc1ccc(F)cc1)CC2 (configuration not stated)	i	48*	105	i	i	i
Cc1ccc(NC(=O)C[n+]2cc(-c3ccc(C)cc3)n3c2CCC3)cc1	i	i	114	i	i	i
C/C(=N\Nc1nc(-c2ccccn2)nc2ccccc12)c1ccc(F)cc1	i	i	111	i	i	i
COc1ccc(C(=O)Nc2cc(C)c3c(=O)oc4ccccc4c3n2)cc1	i	i	-3.5*	i	i	i
O=C(Nc1ccccc1Oc1cccnc1)C1CCCN(C/C=C/c2ccc(F)cc2)C1 (configuration not stated)	i	i	99	i	i	i
O=C(c1ccco1)N1CCN(S(=O)(=O)c2c(Cl)cccc2Cl)CC1	i	i	103	i	i	i
Cc1occc1C(=O)NC1CCCN(Cc2ccc(Cl)cc2)C1 (configuration not stated)	i	62*	.	i	i	i
COc1oc(C(=O)NC2CCCCC2)c(-c2ccc(Cl)cc2)c1S(=O)(=O)c1ccccc1	.	.	84	.	.	.
O=C(NC1CCN(Cc2ccc(Cl)cc2Cl)CC1)c1ccccc1	i	i	100	i	i	i
CCCCC(=O)NC(=O)NC(c1ccccc1)c1ccccc1	i	i	95	i	i	i
CCn1nc([N+](=O)[O-])c(C(C#N)c2nc3ccccc3n2C)c(Cl)c1=O (configuration not stated)	i	i	100	i	i	i
CCOC(=O)C1(CCc2ccccc2)CCN(Cc2ccc(O)cc2)CC1	-6*	49*	101	i	i	i
CC(C)C(=O)Nc1cc(S(=O)(=O)N2CCOCC2)ccc1N1CCCCC1	.	.	128	.	.	.
CCOc1ccc(CSC(=N)N)cc1	i	i	102	i	i	i
CCOC(=O)CCCN1CC(O)=C(c2nc(-c3ccc(Cl)cc3)cs2)C1=N	i	i	96*	i	i	i
SMILES	TRPC4 inh	TRPC4 agonist	Pemphigus Ab inh	TRPC6 inh	TRPC4 potent	TRPC6 act
Oc1ccccc1-c1nnc(COc2ccc(Cl)cc2Cl)o1	i	i	66*	i	i	i
Nc1nc2ccccc2n1CCOc1ccc(Cl)cc1	-7*	i	114	i	i	i
COc1ccc(-c2nnc(-c3cc4c(ccc5ccccc54)oc3=O)o2)cc1	i	i	101	i	i	i
Cc1nc(Cl)c(Cl)n1CCOc1ccccc1	-8*	i	91	i	i	i
Cc1nc2ccccc2n1Cc1ccc(Br)cc1	-6*	i	111	i	i	i
Cc1cccn2c(=O)c3cc(C(=O)N(C)C)n(C)c3nc12	i	i	106	i	25*	i
COc1cc(CN2CCCC(CO)(Cc3ccccc3C)C2)cc2c1OCO2 (configuration not stated)	-6*	i	98	i	i	i
COc1cc(/C=C/C(=O)OCC(=O)Nc2c(C)n(C)n(-c3ccccc3)c2=O)ccc1OCC#N	i	125*	103	i	i	i
CCCCCN=C(N)N/N=C/c1c[nH]c2ccc(OC)cc12	i	66*	110	i	i	i
CCOC(=O)c1cc(-c2cccc([N+](=O)[O-])c2)n[nH]1	i	i	.	i	23*	i
CCCc1ncc(C(O)(c2ccccc2)c2ccc(C)cc2)n1C (configuration not stated)	i	i	110	i	i	i
CCCCCCNC(=O)CCCCCNS(=O)(=O)c1ccc(Br)cc1	i	i	89	i	i	i
CCOC(=O)c1cnn(-c2ccc(F)cc2)c1N	i	i	94	i	i	i
Cn1c(N)c(Br)c(-c2ccc(F)cc2)c(C#N)c1=O	-5*	i	111	i	i	i
COC(=O)C1CC(=O)N(Cc2ccccc2)C1 (configuration not stated)	i	i	99	i	i	i
O=C(O)c1ccc(NC2=C(Cl)C(=O)c3ccccc3C2=O)cc1	-5*	i	102	i	i	i
COc1ccc(NC(=O)C(C/C=C(/C)Cl)C(C)=O)cc1 (configuration not stated)	i	i	99	i	i	i
COc1ccc(C(CNC(=O)c2oc3ccc(OC)cc3c2C)N2CCCC2)cc1 (configuration not stated)	i	72*	115	i	i	i
COc1ccc(Cn2nnnc2C(c2cc3cccc(C)c3[nH]c2=O)N2CCN(C)CC2)cc1 (configuration not stated)	i	98*	95	i	i	i
Nc1cc(F)ccc1N1CCCCCC1	i	i	103	i	i	i

Screens (PubChem BioAssay)
